According to ChEMBL document CHEMBL5032526 (Eur J Med Chem, 2021):

Assays:
Huh-7 = assay: (§1) Cytotoxicity against human Huh-7 cells assessed as reduction in cell viability measured after 24 hrs by CellTiter-Glo analysis; format: cell-based; settings: huh-7, 24 h
SARS-CoV-2 [1] = assay: Antiviral activity against SARS Cov-2 USA/WA1/2020 infected in Vero E6 cells assessed as reduction in virus-induced cytopathic effect preincubated for 1 hr followed by viral infection and measured after 48 hrs post infection; format: functional, organism-based; settings: Severe acute respiratory syndrome coronavirus 2, USA/WA1/2020, Vero C1008
[2] = Selectivity index, ratio of CC50 for human Huh-7 cells to IC50 for Antiviral activity against Ebola virus trVLP infected in human Huh-7 cells; format: toxicity, cell-based; settings: read-out: Ratio CC50/IC50
Ebolavirus [3] = assay: Antiviral activity against Ebola virus trVLP infected in human Huh-7 cells pretreated for 1 hrs followed by viral infection and measured after 24 hrs by dual luciferase reporter assay; format: functional, organism-based; settings: Orthoebolavirus
Procedure, shortened: (§2)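 Huh-7 cells were transfected in suspension with EBOV VP35, NP, VP30 and L plasmids plus constitutive firefly (ce-FF). At 24 h, compounds were added in triplicate (0-50 µM, 2-fold series) for 1 h before trVLP infection.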

Ebolavirus [4] = assay: Antiviral activity against Ebola virus constitutively expressed firefly infected in human Huh-7 cells expressing pretreated for 1 hrs followed by viral infection and measured after 24 hrs by dual luciferase reporter assay; format: functional, organism-based; settings: Orthoebolavirus; procedure, shortened: as §2
[5] = (§3) Cytotoxicity against human Calu-3 cells assessed as reduction in cell viability after 48 hrs by Cell-Tox green based fluorescence assay; settings: Calu-3 cells
Procedure, shortened: (§4)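 Calu3 cells (1 x 10^4) were plated and exposed 24 h later to 3-fold serial compound dilutions. At 48 h, CellTox Green fluorescence was read, and CC50 was fitted by four-parameter nonlinear regression.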

[6] = as §1; format: cell-based; settings: Huh-7 cells
[7] = Metabolic stability in human plasma assessed as compound remaining at 10 uM after 2 hrs by LC-QTOF-MS analysis; format: ADME, cell-free
Procedure, shortened: (§5)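 Compound (10 µM) was incubated in human plasma at 37 °C, with aliquots taken from 0 to 24 h. Proteins were precipitated with cold ethanol (30 min, -20 °C), and samples were centrifuged and concentrated. Analysis was by LC-QTOF-MS with a ±0.1 m/z EIC window, and % digestion was calculated from peak area relative to 0 min.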

SARS-CoV-2 [8] = assay: Antiviral activity against SARS coronavirus 2 USA/WA1/2020 infected in Calu-3 cells assessed as reduction in virus-induced cytopathic effect preincubated for 1 hr followed by viral infection and measured after 48 hrs; format: functional, organism-based; settings: Severe acute respiratory syndrome coronavirus 2, USA/WA1/2020, Calu-3
[9] = Metabolic stability in human plasma assessed as drug degradation at 10 uM after 1 hr by LC-QTOF-MS analysis; format: ADME, cell-free; settings: read-out: Drug degradation; procedure, shortened: as §5
SARS-CoV-2 [10] = assay: Antiviral activity against SARS Cov-2 USA_WA1/2020 infected in human Calu-3 cells measured upto 72 hrs by qRT-PCR method; format: functional, organism-based; settings: Severe acute respiratory syndrome coronavirus 2, USA_WA1/2020, Calu-3, 72 h
Ebolavirus [11] = assay: Antiviral activity against wild type Ebola virus infected in human HeLa cells assessed as reduction in viral infection measured after 24 hrs by Hoechst 33342 staining based microscopic analysis; format: functional, organism-based; settings: Orthoebolavirus
SARS-CoV-2 [12] = assay: Antiviral activity against SARS Cov-2 USA_WA1/2020 infected in HAE cells measured upto 72 hrs by qRT-PCR method; format: functional, organism-based; settings: Severe acute respiratory syndrome coronavirus 2, USA_WA1/2020, HAE
[13] = Selectivity index, ratio of CC50 for human Huh-7 cells to IC50 for Antiviral activity against Ebola virus constitutively expressed firefly; format: toxicity; settings: read-out: Ratio CC50/IC50
[14] = Selectivity index, ratio of CC50 for African green monkey Vero E6 cells to IC50 for Antiviral activity against SARS coronavirus 2 USA/WA1/2020 infected in Vero E6 cells assessed as reduction in virus-induced cytopathic effect; format: toxicity, cell-based, Vero C1008; settings: read-out: Ratio CC50/IC50
Calu-3 = assay: as §3; settings: calu-3, 48 h; procedure, shortened: as §4
[15] = Selectivity index, ratio of CC50 for human Calu-3 cells to IC50 for Antiviral activity against SARS coronavirus 2 USA/WA1/2020 infected in human Calu3 cells assessed as reduction in virus-induced cytopathic effect; format: toxicity, cell-based; settings: read-out: Ratio CC50/IC50
[16] = Metabolic stability in human plasma assessed as compound remaining at 10 uM after 4 hrs by LC-QTOF-MS analysis; format: ADME, cell-free; settings: read-out: Stability; procedure, shortened: as §5

SMILES	CC50 (Huh-7) [µM]	IC50 (SARS-CoV-2 [1]) [µM]	selectivity ratio [2]	IC50 (Ebolavirus [3]) [µM]	IC50 (Ebolavirus [4]) [µM]	CC50 at 48 h [5] [µM]	CC50 at 24 h [6] [µM]	remaining at 2 h, 10 µM ([7]; read-out: Stability) [%]	IC50 (SARS-CoV-2 [8]) [µM]	metabolised at 1 h, 10 µM [9] [%]	EC50 (SARS-CoV-2 [10]) [µM]	IC50 (Ebolavirus [11]) [µM]	EC50 (SARS-CoV-2 [12]) [µM]	selectivity ratio [13]	selectivity ratio [14]	CC50 (Calu-3) [µM]	selectivity ratio [15]	Stability ([7]; 2 h, 10 µM)	remaining at 4 h, 10 µM [16] [%]
CCSCCCCCCCCCCCC(=O)O	> 50	> 50	> 50	> 50	> 50														
CCCCCCCCCCOCCC(=O)O	> 50	> 50	> 50	> 50	> 50														
CCC(CC)COC(=O)[C@H](C)N[P@](=O)(OC[C@H]1O[C@@](C#N)(c2ccc3c(N)ncnn23)[C@H](O)[C@@H]1O)Oc1ccccc1		0.85		0.32	24	> 50	> 50	47	0.06	13	0.28	1	0.01						
CCSCCCCCCCCCCCC(=O)O[C@@H]1[C@H](O)[C@@H](CO[P@@](=O)(N[C@H](C)C(=O)OCC(CC)CC)Oc2ccccc2)O[C@@]1(C#N)c1ccc2c(N)ncnn12	41	3.5	164	0.25	29									1.41	> 14.2				
CCCCCCCCCCOCCC(=O)O[C@@H]1[C@H](O)[C@@H](CO[P@@](=O)(N[C@H](C)C(=O)OCC(CC)CC)Oc2ccccc2)O[C@@]1(C#N)c1ccc2c(N)ncnn12	15	4.6	50	0.3	36									0.417	> 10.9				
CCCCCCCCCCOCCC(=O)O[C@H]1[C@@H](O)[C@](C#N)(c2ccc3c(N)ncnn23)O[C@@H]1CO[P@@](=O)(N[C@H](C)C(=O)OCC(CC)CC)Oc1ccccc1	7.4	2	46.3	0.16	14				0.18					0.529	> 25.6	34.3	> 191		
CCCCCCCCCCCCCCCC(=O)O[C@@H]1[C@H](O)[C@@H](CO[P@@](=O)(N[C@H](C)C(=O)OCC(CC)CC)Oc2ccccc2)O[C@@]1(C#N)c1ccc2c(N)ncnn12	> 50		> 6.94	7.2	> 50				3.6							> 50	> 13.9		
CCC(CC)COC(=O)[C@@H](C)N[P@](=O)(OC[C@H]1O[C@@](C#N)(c2ccc3c(N)ncnn23)[C@H](O)[C@@H]1OC(=O)CCCCCCCCCCCN=[N+]=[N-])Oc1ccccc1	20	3	44.4	0.45	> 50				0.51			0.83			> 16.6	> 50	> 98	Stable	77.9
CCCCCCCCCCCCCCCC(=O)O[C@H]1[C@@H](O)[C@](C#N)(c2ccc3c(N)ncnn23)O[C@@H]1CO[P@@](=O)(N[C@H](C)C(=O)OCC(CC)CC)Oc1ccccc1	> 50		> 172	2.9	> 50				1.6							> 50	> 32.3		
CCCCCCCCCCCCCC(=O)O[C@H]1[C@@H](OC(=O)CCCCCCCCCCCCC)[C@](C#N)(c2ccc3c(N)ncnn23)O[C@@H]1CO[P@@](=O)(N[C@H](C)C(=O)OCC(CC)CC)Oc1ccccc1	> 50	31	> 4.13	12.1	> 50										> 1.59				
[N-]=[N+]=NCCCCCCCCCCCC(=O)O	> 50	> 50	> 50	> 50	> 50														
CCC(CC)COC(=O)[C@@H](C)N[P@](=O)(OC[C@H]1O[C@@](C#N)(c2ccc3c(N)ncnn23)[C@H](OC(=O)CCCCCCCCCCCN=[N+]=[N-])[C@@H]1O)Oc1ccccc1		4.6	54	0.5	> 50		27					0.19			> 10.9				
CCCCCCCCCCCCCC(=O)O[C@H]1[C@@H](O)[C@](C#N)(c2ccc3c(N)ncnn23)O[C@@H]1CO[P@@](=O)(N[C@H](C)C(=O)OCC(CC)CC)Oc1ccccc1	> 50	2.3	> 70.4	0.71	> 50				0.24						> 22.1	> 50	> 208		
CCCCCCCCCCCCCC(=O)O[C@@H]1[C@H](O)[C@@H](CO[P@@](=O)(N[C@H](C)C(=O)OCC(CC)CC)Oc2ccccc2)O[C@@]1(C#N)c1ccc2c(N)ncnn12	> 50	2.4	> 74.6	0.67	> 50				0.29						> 20.7	> 50	> 172		
CCSCCCCCCCCCCCC(=O)O[C@H]1[C@@H](O)[C@](C#N)(c2ccc3c(N)ncnn23)O[C@@H]1CO[P@@](=O)(N[C@H](C)C(=O)OCC(CC)CC)Oc1ccccc1	23	2.4	82.1	0.28	> 50				0.25						> 20.5	> 50	> 200		
CCCCCCCCCCCCCC(=O)O [MYRISTIC ACID]	> 50	> 50	> 50	> 50	> 50														
